Laboratory results reported in the RNAGym collection of RNA variant scans (doi:10.1126/science.aae0568).
Fewer inactive variants are shown than the library holds.

B1: tRNA (parent)
chain: GUUCCGUUGGCGUAAUGGUAACGCGUCUCCCUCCUAAGGAGAAGACUGCGGGUUCGAGUCCCGUACGGAACG

Variants of: B1
Assay: yeast fitness relative to wild type (ratio to wild type); higher = fitter; tRNA-Arg(CCU), competitive growth, 37 C, YPD
In short: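 A pool of Saccharomyces cerevisiae strains, each with a tRNA-Arg(CCU) gene variant at the native genomic locus, was competed in YPD at 37°C for 24 hours across six parallel replicates. The variants had been chemically synthesised at a 3% per-site mutation rate over 69 sites, and gene amplicons before and after competition were read by 100-nucleotide paired-end sequencing. Darwinian fitness relative to wild type rested on changes in genotype frequencies. Genotypes required ≥ 100 starting reads, and estimates < 0.5 were set to 0.5.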

Variant | yeast fitness
C22U A36C A37G A65G | ≤ 0.5
C22G C27U C66U | 0.701
C22G U26C U32A G48A | ≤ 0.5
C22G C30A C66A | ≤ 0.5
C22U A37C G52C C62U | ≤ 0.5
C22G C34G U35A A36U C55U | ≤ 0.5
C22G C46U C66G | ≤ 0.5
C22G U47C A70U | 0.722
C22G C62U G68C | ≤ 0.5
C22G C30U A37G A43U | 0.549
C22G C33U | 0.713
C22G U28A C31G C55A | ≤ 0.5
C22G C31U C62U A65U | ≤ 0.5
C22G U32C U47C U53G | ≤ 0.5
C22G C29G C62U | ≤ 0.5
C22U A37G A45U | 0.547
C22G C29G G63A | ≤ 0.5
C22U A36C U54C A57U | ≤ 0.5
C22U A40G A43U C46G C49G | ≤ 0.5
C22G C49G A69U | 0.634
C22G G39A A42U A57C | ≤ 0.5
C22G U28A G67C | ≤ 0.5
C22G C49G U64G A65G A70U | ≤ 0.5
C22U A42G U54C C55G A70U | ≤ 0.5

Variant | yeast fitness
C22G C61A A69U | 0.573
C22U A37G G48C C55U | 0.64
C22G U35G A40C | ≤ 0.5
C22G C27U C33A A36C A43G C55G | ≤ 0.5
C22G C60G C66A | ≤ 0.5
C22G C46G | 0.974
C22G C46A | 1.03
C22G C31U G39A | 0.636
C22G C49U C61A | 0.69
C22G G25C A43G | 0.584
C22G C46A C49U G68A | ≤ 0.5
C22U A37G A45U G52A C62G A70U | ≤ 0.5
C22G U26G G44A C55G G63C | ≤ 0.5
C22G C29G C33U | ≤ 0.5
C22G C30G A70U | 0.601
C22G G44A | 0.846
C22G C31A C49G G63C A69U | 0.603
C22G C61U | 0.841
C22G C61A | 0.623
C22G G48A | 0.988
C22G C62U | 0.879
C22G G25C C61G | 0.659
C22G C34G A70C | 0.608
C22G G23A C46U A57G | ≤ 0.5

Variant | yeast fitness
C22G C29G C33U A42G G50A C66U | ≤ 0.5
C22U A37G A45U G52A U54C | ≤ 0.5
C22G C29G G44C G56A A57G | 0.515
C22G G50C C55G | ≤ 0.5
C22G C31G A36G | 0.646
C22G G67A | 0.819
C22G C60G C62U | ≤ 0.5
C22G C31G U53A | ≤ 0.5
C22G G23A C30G A65C | 0.535
C22G G39C A43U G44A U47C G58C | ≤ 0.5
C22G U28A A36U | 0.631
C22G C29U C31A A65G | ≤ 0.5
C22G G25A | 0.993
C22G G25C | 0.977
C22G C34A C49A | 0.818
C22G C46A G48A A57U C60A | 0.576
C22G G39C U59G C66U | 0.504
C22G C34U C46A C62U | 0.611
C22G U53C A65C | 0.558
C22G G38A U47C | ≤ 0.5
C22G U28C | 0.853
C22G C55G G63C | 0.572
C22U A40G G63C | 0.531
C22G C31A A43G A57C A65U | ≤ 0.5

Variant | yeast fitness
C22U A37C G41C | ≤ 0.5
C22U A40G C61U A70U | 0.547
C22U A43C A70C | 0.643
C22G C31G U54A C61G A69C | ≤ 0.5
C22G U28A C31G | ≤ 0.5
C22U A42U G51C | 0.647
C22U A42G A45C C55G U64G | ≤ 0.5
C22G G52C C66U G68A | ≤ 0.5
C22G C31A A36G C49G G63C A69U | 0.543
C22G U59A A69G | ≤ 0.5
C22G G58U | 1.05
C22G C34G A43U C49A | ≤ 0.5
C22U A36U G56A C66U | ≤ 0.5
C22G G63C | 0.623
C22U A36C | 0.616
C22U A36U | 0.591
C22G G41C | 0.814
C22U | 0.908
C22G G67C A69C | ≤ 0.5
C22G C34A U53C | 0.543
C22G G41C A65U | ≤ 0.5
C22G U28A C31G A45G C55A G68C | ≤ 0.5
C22G C30G U59A | ≤ 0.5
C22G C29G A42C A45C C61G A69U | ≤ 0.5

Variant | yeast fitness
C22G C27U U59A | 0.571
C22G U64C | 0.856
C22U A37C A40G G52A U53A | ≤ 0.5
C22G C30G G68A | ≤ 0.5
C22G U26C C33U A37U A40C | ≤ 0.5
C22G C34G C61G | ≤ 0.5
C22G G23C | 0.779
C22G G23U | 0.73
C22G C30A A45G | ≤ 0.5
C22G C34A C66A | 0.703
C22G C29A A37U C49A | ≤ 0.5
C22G C29G C46U | 0.568
C22G G63A C66U | 0.593
C22G C33U A40U U59A | 0.514
C22G G25A U53C | ≤ 0.5
C22G C55A C60A | ≤ 0.5
C22G C49U A57C | 0.594
C22G C31G A57C A69C | ≤ 0.5
C22U A37U | 0.694
C22U A37C | 0.593
C22G C34U C60U C62U A70C | ≤ 0.5
C22G G44C U47C A70C | ≤ 0.5
C22G C30U A37G A43U G68U | ≤ 0.5
C22G C30G G50A A57U A70G | ≤ 0.5

Variant | yeast fitness
C22G C46A C62U | 1.04
C22G C30G C55A U64C | 0.581
C22G G41A G50U C62A G63C | ≤ 0.5
C22G C30A C49A A69U | ≤ 0.5
C22G C49A | 0.682
C22G C49G | 0.664
C22G C49U | 0.986
C22G U47A G67A | ≤ 0.5
C22G U28A A37C A42C C46A | ≤ 0.5
C22G U26A C30A A42U | 0.692
C22G C30A C61U | 0.545
C22G U53A G68C | ≤ 0.5
C22G C27U C30U A37G A43U G67A | ≤ 0.5
C22U A36C C60G | ≤ 0.5
C22U A40G C46U G63A | ≤ 0.5
C22G C31G U54G | 0.595
C22G G39C G50C | ≤ 0.5
C22G C34G C61G A69G | ≤ 0.5
C22G G38C | 0.775
C22U A36U C62G G63A | ≤ 0.5
C22G C30G U47C A70U | ≤ 0.5
C22U A40U G48A | ≤ 0.5
C22U A37U G58A A69C | ≤ 0.5
C22G C30G U47C U54C | ≤ 0.5

Variant | yeast fitness
C22U A37U C49A C62U | 0.598
C22U A37U U53G | ≤ 0.5
C22G U32C A69U | 0.705
C22G C30G G50A A57U | ≤ 0.5
C22U A40U U64A | ≤ 0.5
C22G C34U C66U | ≤ 0.5
C22U A42G U53C C55G A70U | ≤ 0.5
C22G U35G | 0.62
C22G U35A | 0.614
C22G U59A C66A | 0.554
C22G C31U C49U | 0.989
C22G G58C C66A | ≤ 0.5
C22G C29G | 0.546
C22G C29U | 0.838
C22G C29G C46U C66U | ≤ 0.5
C22G U32A C60A A69C | 0.619
C22G C49A G56C G58C C60G | 0.605
C22G U47C U53G | 0.551
C22G G58C C61A A69U | ≤ 0.5
C22G C33A A36C A43G C55G | 0.595
C22G C33A A36C A43U C55G | ≤ 0.5
C22G U32C A37G | 0.559
C22G U64C G68C | 0.623
